High-throughput results as filed in PubChem BioAssay.
DENV2 CPE rescue: DENV2-induced cell death inhibition; DENV2-infected cells, cytopathic effect rescue, plate reader; CPE inhibition, % at 9.99 µM; 350,000 tested, 1.7% active; in the data active = CPE inhibition above about 20%, passing the limit was not always enough; inconclusive = no clear call, values can overlap the other calls; tested in BHK-21 cells
E-sel inducer: E-selectin induction on HUVECs; HUVEC E-selectin immunofluorescence imaging; normalized: neutral wells 0, TNF-alpha wells 100; activation, % at 7.58 µM; 260,000 tested, 0.37% active; AID 686992;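 active = mean E-selectin-positive cell signal at least 10% of the positive control, reached in at least 60% of replicates, without over 20% cell loss; inconclusive = no rule given, readout overlaps actives, possibly toxicity-flagged; inactive = the rest, including those meeting only one limit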
Target sequence (P16581 whole entry, looked up): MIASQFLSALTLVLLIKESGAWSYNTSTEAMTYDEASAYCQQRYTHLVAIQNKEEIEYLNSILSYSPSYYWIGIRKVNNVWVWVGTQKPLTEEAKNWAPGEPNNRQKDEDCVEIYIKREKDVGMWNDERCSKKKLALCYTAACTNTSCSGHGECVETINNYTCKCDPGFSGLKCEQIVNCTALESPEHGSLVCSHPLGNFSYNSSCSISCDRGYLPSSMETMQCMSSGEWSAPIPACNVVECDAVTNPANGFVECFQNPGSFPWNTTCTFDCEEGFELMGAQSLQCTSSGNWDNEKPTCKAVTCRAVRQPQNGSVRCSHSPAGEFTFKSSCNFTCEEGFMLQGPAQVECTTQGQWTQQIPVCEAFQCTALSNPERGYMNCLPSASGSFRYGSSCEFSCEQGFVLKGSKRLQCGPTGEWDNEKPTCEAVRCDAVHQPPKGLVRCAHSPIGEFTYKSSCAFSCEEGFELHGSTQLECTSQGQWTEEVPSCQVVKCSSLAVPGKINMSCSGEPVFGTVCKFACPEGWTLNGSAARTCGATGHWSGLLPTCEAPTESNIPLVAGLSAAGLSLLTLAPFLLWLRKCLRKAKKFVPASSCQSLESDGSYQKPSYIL
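material = human umbilical vein endothelial cells (HUVEC), E-selectin induction | quantity = 3,000 cells/well | medium = EGM-2 growth medium on 0.1% gelatin-coated wells | technique = immunofluorescence imaging | read-out basis = % PE-positive cells | control set = TNF-alpha positive control, DMSO neutral control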
C2C12 statin: suppression of simvastatin myotoxicity. C2C12 myotubes + simvastatin, ATP luminescence, 48 h; scaled: DMSO 0, geranylgeraniol control 100. rescue of ATP level, % at 7.49 µM. 330,000 tested, 0.78% active. AID 602340;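 active = mean ATP rescue above about 67%, or every replicate alone reaching that limit, limit read from the data, passing the limit was not always enough; inconclusive = no clear call, values can overlap the other calls; inactive = mean under the limit and some replicate under it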;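 note: myotubes were challenged with 10 µM simvastatin during compound exposure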
A number is an active result; i = inactive; ? = inconclusive; nt = not tested or not shown; ! = not active in a repeat. A selection: hits, their analogues and other compounds. The true share with any hit is near 2.2%.

SMILES	DENV2 CPE rescue	E-sel inducer	C2C12 statin
CCNC(=O)[C@@H]1[C@@H](CO)[C@@H]2Cn3c(ccc(C4=CCCCC4)c3=O)[C@H]1N2Cc1ccncc1	i	i	i
C[C@H]1CN([C@@H](C)CO)C(=O)c2cc(C#Cc3cccc(F)c3)cnc2O[C@H]1CN(C)Cc1ccccn1	?	nt	i
COc1ccc(NC(=O)Nc2ccc3c(c2)C(=O)N([C@H](C)CO)C[C@H](C)[C@@H](CN(C)C(=O)Nc2ccc(C(F)(F)F)cc2)OCCCC[C@@H](C)O3)cc1	?	i	nt
COc1ccc(NC(=O)N[C@H]2CC[C@@H](CCNC(=O)CCN3CCCCC3)O[C@@H]2CO)cc1	i	i	i
COc1ccc(-c2sc3ccccc3c2/C=C/c2ccncc2)cc1	20	i	i
CN1CCN(CC(O)COC(c2ccccc2)c2ccccc2)CC1 (centres undefined)	i	nt	nt
C[C@H]1CN([C@@H](C)CO)S(=O)(=O)c2ccc(-c3cccnc3)cc2O[C@@H]1CN(C)CC1CC1	i	nt	i
Cc1csc(/C(=N/OC(=O)c2ccco2)C(N)=O)n1	35	nt	i
Cc1noc(C)c1NC(=O)N[C@H]1CC[C@@H](CCNC(=O)C2CCCCC2)O[C@H]1CO	i	i	i
Cc1noc(C)c1NC(=O)N(C)C[C@H]1Oc2c(NS(=O)(=O)c3ccccc3)cccc2C(=O)N([C@@H](C)CO)C[C@H]1C	27.8	i	i
C[C@@H]1CN([C@H](C)CO)S(=O)(=O)c2ccc(C#CCN(C)C)cc2O[C@H]1CN(C)Cc1cccnc1	i	i	i
C[C@@H]1CN([C@@H](C)CO)C(=O)c2cc(C#Cc3ccccc3F)cnc2O[C@H]1CN(C)S(=O)(=O)c1ccccc1F	34.6	i	?
CO[C@@H]1CN(C)C(=O)c2ccc(NS(C)(=O)=O)cc2OC[C@@H](C)N(C(=O)C2CCC2)C[C@@H]1C	i	i	i
CS(=O)(=O)Nc1ccc(C(=O)N2CCN(c3ccccc3)CC2)cc1	i	nt	115
Cc1ccc(S(=O)(=O)Nc2ccc3c(c2)C(=O)N([C@@H](C)CO)C[C@H](C)[C@@H](CN(C)C(=O)Nc2ccc4c(c2)OCO4)OCCCC[C@@H](C)O3)cc1	i	i	nt
C[C@@H]1CCCCO[C@H](CN(C)C(=O)Nc2ccccc2)[C@H](C)CN([C@@H](C)CO)C(=O)c2cc(NC(=O)c3ccncc3)ccc2O1	i	nt	nt
COc1ccccc1Cn1c(=S)[nH]c2cc(C(=O)N3CC(C)CC(C)C3)ccc2c1=O (centres undefined)	22	i	i
O=C(C[C@H]1C=C[C@H](NC(=O)Nc2ccccc2)[C@@H](CO)O1)NCc1ccccn1	i	i	i
CC(=O)Nc1ccc(CN2CCC(N3CCC(C(=O)NC4CC4)CC3)CC2)cc1	i	i	i
C[C@@H]1CCCCO[C@@H](CN(C)S(=O)(=O)c2ccc(F)cc2)[C@@H](C)CN([C@@H](C)CO)C(=O)c2cc(NS(C)(=O)=O)ccc2O1	i	i	i
COc1cc(NC(=S)N2CCN(C)CC2)c(OC)cc1Cl	i	nt	nt
C[C@]12CCC(=O)CC1CCC1C2CC[C@@]2(C)C1CC[C@@]21CCO1 (some centres undefined)	i	50	i
O=C(N1CCOCC1)[C@]1(CCS(=O)(=O)c2ccccc2)N=C(c2ccc(OCCCO)cc2)O[C@@H]1c1ccccc1	23	nt	nt
CC#CCN1C(=O)N[C@@H](c2ccccc2)C(C(=O)OC)=C1C	32.6	i	i
CCOC(=O)c1c(N)c(C#N)c2n1CCCCC2	nt	nt	i
SMILES	DENV2 CPE rescue	E-sel inducer	C2C12 statin
c1ccc(Cn2nnnc2CN2CCN(c3ncccn3)CC2)cc1	nt	nt	140.2
CC1(C(=O)NCc2ccccc2)CN(S(C)(=O)=O)CC(=O)N1Cc1ccc2c(c1)OCO2 (centres undefined)	i	i	nt
COc1ccc2ccccc2c1-c1c(OC)ccc2ccccc12	26	nt	nt
COc1ccc(CN(CCNC(=O)CCCCC(=O)NCCN(Cc2ccc(OC)cc2)C(C)C)C(C)C)cc1	30.2	nt	nt
CC(C)CC1NC(=O)c2ccccc2-n2c1nc1ccccc1c2=O (centres undefined)	40	i	nt
CCCN(C)C[C@H]1OCCCC[C@@H](C)Oc2ccc(NS(=O)(=O)c3ccc(OC)cc3)cc2C(=O)N([C@H](C)CO)C[C@@H]1C	55	i	i
C[C@@H](C(=O)NCCc1ccccc1F)N1C(=O)N2CCc3c([nH]c4ccccc34)[C@@]2(C)C1=O	i	nt	i
CCCNC(=O)[C@H]1[C@H](CO)[C@H]2Cn3c(ccc(-c4cncnc4)c3=O)[C@H]2N1C(=O)c1ccccc1F	i	i	i
COc1ccc2c(c1)CCC(=O)[C@H](O)C[C@H](c1ccccc1)OC2=O	?	i	nt
C=CCOc1cccc(C2C(C(=O)c3ccc(C)o3)=C(O)C(=O)N2Cc2ccncc2)c1 (centres undefined)	nt	nt	110.2
COc1ccc(NC(=O)N(C)C[C@H]2Oc3ccc(NS(=O)(=O)c4ccccc4)cc3C(=O)N([C@H](C)CO)C[C@H]2C)cc1	i	nt	nt
COCC(=O)N1CCC2(CC1)CN(Cc1cccc(OC)c1)[C@@H](CO)c1c2c2ccc(OC)cc2n1C	?	i	nt
N#Cc1ccc(NC(=O)c2cc(S(=O)(=O)N3CCOCC3)ccc2N2CCCC2)cc1	i	i	i
O=C(CCN1CCCCC1)NCC[C@H]1CC[C@H](NC(=O)C2CCCC2)[C@H](CO)O1	i	i	i
N#Cc1cccc(-c2ccc(C3[C@@H]4CN(C(=O)C5CC5)C[C@H]3N4)cc2)c1 (some centres undefined)	?	i	nt
C[C@H](CO)N1C[C@H](C)[C@H](CN(C)C(=O)Nc2cccc(Oc3ccccn3)c2)OCc2cn(nn2)CCCC1=O	nt	i	i
C[C@@H]1CN([C@H](C)CO)C(=O)Cc2cc(NC(=O)Nc3cccc4ccccc34)ccc2O[C@@H]1CN(C)S(=O)(=O)c1ccccc1	i	i	i
CO[C@H]1CC[C@H]2CCOc3ccc(C#N)cc3C(=O)N(C)[C@@H](C)C(=O)N(C)C[C@H]1O2	i	i	i
COc1ccccc1C=NNC(=O)C(=O)NN=Cc1ccccc1OC	i	i	i
Cc1cc(C(=O)Nc2ccc3c(c2)C(=O)N(C)[C@@H]2CC[C@H](CC(=O)O)O[C@@H]2CO3)no1	i	i	i
CCOC1=C2CN(S(=O)(=O)c3ccc(Cl)cc3)[C@H](c3ccccc3)C[C@@H]2N(S(=O)(=O)c2ccc(C)cc2)[C@H](c2ccccc2)C1	i	i	i
COc1ccc(C#Cc2ccc([C@@H]3[C@@H](CO)N4CCCCN(S(=O)(=O)c5ccccc5)C[C@@H]34)cc2)cc1	32	nt	i
CCS(=O)(=O)Nc1ccc2c(c1)C(=O)N(C)[C@@H]1CC[C@@H](CC(=O)NCCOC)O[C@H]1CO2	i	i	i
O=C(NCC[C@H]1CC[C@@H](NS(=O)(=O)c2cccc(F)c2)[C@H](CO)O1)C1CCCCC1	i	i	i
C[C@@H]1CN([C@@H](C)CO)C(=O)c2cc(NC(=O)Nc3cccc4ccccc34)ccc2O[C@@H]1CN(C)C(=O)Nc1ccc(F)cc1	i	i	i
C[C@H](CO)N1C[C@H](C)[C@H](CN(C)Cc2ccc(Oc3ccccc3)cc2)Oc2ccc(NC(=O)Nc3ccc4c(c3)OCO4)cc2C1=O	i	i	nt
